Measured values as given in ChEMBL document CHEMBL4513216, “Probing the Open Global Health Chemical Diversity Library for Multistage-Active Starting Points for Next-Generation Antimalarials” (ACS Infect Dis, 2020).

Assay: Toxicity liver stage against HepG2, at 10uM
Assay type: cell-based
Parameters: test concentration 10 uM, cell line HepG2-A16-CD81EGFP
Conditions: human, HepG2-A16-CD81EGFP cells; read-out: INHIBITION
In short: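 Uninfected HepG2-A16-CD81EGFP cells, 3 × 10^3 per well, 1536-well, plated on prespotted compound at 10 μM final, parasite-free screening media added to match infected plates; puromycin 10 μM positive, DMSO 0.5% negative; run in parallel with 48 h PbLuc assay at 37 °C, 5% CO2; viability by CellTiter-Glo luminescence, normalized to controls.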

Compound | cytotoxicity at 10 µM
CCN1CCC2(CC1)OCCN2C(=O)c1cc(Cl)c(OC)c(Cl)c1 | 9.31%
CN(Cc1ccc(O)cc1)C(=O)NC1CCCN(c2ncccn2)C1 (configuration not stated) | -9.63%
COc1ccc(CC(C)Nc2cccc(F)c2)cc1 (configuration not stated) | 5.82%
Cc1csc(Nc2nccnc2C2CCCN2C(=O)C(C)C)n1 (configuration not stated) | 1.3%
Cc1cc(C(=O)N2CCCC2c2noc(C(C)C)n2)c(C)o1 (configuration not stated) | -3.54%
Cc1cccc2c1cnn2CCCNC(=O)C(C)C | -2.12%
CCOCC(=O)NC(C#N)c1cnn(-c2ccccc2)c1 (configuration not stated) | -4.39%
Cc1cc(C)c(CNCC(O)c2ccc(F)c(F)c2)c(C)c1 (configuration not stated) | 6.59%
CCOCC1CN(S(=O)(=O)Cc2ccccc2)Cc2nccn2C1 (configuration not stated) | -105%
CCn1cc(Cl)c(C(=O)Nc2ccc3c(c2)C(C)(C)C(=O)N3C)n1 | 9.21%
Cc1cc(N[C@H]2CCCN(Cc3ccccc3)C2)n2nc(C)cc2n1 | 1.53%
Cn1cc(C2CC(=O)NC23CCN(C(=O)c2cccnc2)CC3)cn1 (configuration not stated) | -79.7%
CO[C@@H]1c2ccccc2C2(CCN(C(=O)CNS(C)(=O)=O)CC2)[C@H]1O | 11.1%
CCC(NC(=O)c1nn(C)cc1C(=O)O)c1ccc(C)cc1C (configuration not stated) | -8.66%
CCN(CC1CN(Cc2ccccn2)CCO1)c1cccnn1 (configuration not stated) | -6.95%
CC[C@H]1CN2CC[C@H]1C[C@@H]2CNC(=O)Nc1ccccc1 | -0.989%
CCc1nnsc1C(=O)N(C)Cc1ccco1 | -45%
NC(=O)CCC1CCCN(c2ccc3c(Cl)ccnc3c2F)C1 (configuration not stated) | 29.6%
CCNc1ccnc(NCc2cn3nc(C)sc3n2)n1 | -3.41%
Cc1nc(N2CCCCC2)ncc1C(=O)N1CC(C)(C)[C@@](C)(O)C1 | 1.41%
COCC1CN(C(=O)Cc2ccccn2)Cc2c1cnn2CC1CC1 (configuration not stated) | -69.1%

Compound | cytotoxicity at 10 µM
Cc1nccn1-c1ccc(=O)n(CCNC(=O)c2ccncc2)n1 | -3.18%
O=C(Nc1cc(C2CCOCC2)[nH]n1)c1cscn1 | -7.84%
c1ccc(-c2nnc(CN3C[C@H]4CC[C@@H](C3)N(CC3CCC3)C4)o2)cc1 | -8.51%
CN(C)c1ccc2c(c1)CN(C(=O)c1c[nH]cn1)C2c1cnco1 (configuration not stated) | -0.234%
CCOCCNC(=O)c1ccn(S(=O)(=O)c2ccc(C)cc2)c1 | -3.18%
CCOc1ccc(OC2CCCN(c3cnn(C)c3)C2=O)cc1 (configuration not stated) | 0.118%
O=C(CCn1c(C(F)F)cc2cccnc21)NC1CC1 | -1.71%
CC(C1CCN(Cc2cnn(C)c2C2CC2)CC1)N1CCCC1 (configuration not stated) | 6.29%
COc1ccc(C(C)Nc2ncnc3c2NC(=O)CN3)cc1 (configuration not stated) | 7.83%
CC[C@H]1COCCN1C(=O)c1ccc(OC)c(N2CCOCC2)c1 | 3.89%
CNC(=O)CN(C)Cc1ccc(F)cc1Cl | -2.9%
COc1cc(CN(C)C(=O)NCc2ccccn2)ccc1SC | -8.42%
Cc1ccc(OCCC(=O)N2CCOCC2c2ncon2)cc1C (configuration not stated) | -11.9%
CCC(=O)NCC(=O)NCc1cc(Br)ccc1OC(F)F | 17.5%
Cc1cc(C)n(C2CN(CCC(=O)NCCc3ccccc3)C2)n1 | 11.8%
CCNC(=O)N1CCC(Nc2nccc(NCC)n2)CC1 | -3.6%
COc1cccc(CN(C)S(=O)(=O)N2CCOCC2)c1 | -8.62%
COCCN1CCC2(CCN(c3ncccn3)CC2)C1=O | 3.47%
Cc1nc(CCCC(=O)Nc2cccc(N3CCNC3=O)c2)cs1 | -2.26%
O=C(C1CCC1)N1CCC(C(=O)N2CCC(c3ccc(F)cc3)C2)CC1 (configuration not stated) | -39.8%
CCc1cc(NC2CCN(CC(N)=O)CC2)nc(N2CCCCC2)n1 | -4.75%

Compound | cytotoxicity at 10 µM
Cc1nc(N2CCN(c3ccccc3)CC2)c2c(n1)c(C)nn2C | 7.8%
CC(=O)N1CCN(C(=O)Cc2cnc(-c3c(Cl)cccc3Cl)s2)CC1 | 7.27%
NS(=O)(=O)c1ccc(CNCC(=O)NCc2ccc(Cl)cc2Cl)cc1 | -48.6%
O=C1CSC(c2ccc(O)cc2)c2c(n(C3CCOCC3)[nH]c2=O)N1 (configuration not stated) | 2.84%
CNS(=O)(=O)c1ccc(CNC(=O)c2ccccn2)cc1 | 10.2%
Cc1cnc(N2C[C@H]3CCN(CC4CC4)C[C@@H]3C2)nc1 | 7.55%
CCc1nccn1CC(=O)N1CCN(C2CCc3ccccc3C2)CC1 (configuration not stated) | -119%
Cc1cc(=O)n(CC(=O)NCC2CCCO2)c(-c2ccccc2)n1 (configuration not stated) | -14.6%
CC(C)C(=O)N1CCCc2c(cnn2-c2ccccc2)C1 | 11%
O=C(Nc1cccs1)N1CC(c2nc(C3CC3)no2)C1 | -0.921%
Cc1ccc(-c2nc(C(=O)N3CCCC(C(N)=O)C3)cs2)c(C)c1 (configuration not stated) | -2.9%
CC(C)NC(=O)NC[C@H]1OC[C@@H](NCc2ccccc2F)[C@@H]1O | -1.31%
c1cc(CNc2nnc(Cc3ccsc3)o2)cs1 | 0.369%
c1coc(-c2noc(CN3CCc4cncnc4C3)n2)c1 | -9.39%
Cc1ccc(-c2nc(CN3CCOC(c4ccccc4)C3)cs2)o1 (configuration not stated) | -8.11%
CCOCC1CC2(CCN(Cc3ccccn3)CC2)CO1 (configuration not stated) | -0.671%
Oc1ccc(-c2c(-c3ccccc3)ncn2C[C@H]2CCCN2)cc1 | 17.5%
O=C(NCc1cccc(N2CCCCC2=O)c1)[C@@H](O)c1ccccc1 | -8.31%
Cc1occc1C(=O)N1C[C@@H]2CCCO[C@@H]2[C@H](N(C)Cc2ccco2)C1 | 6.67%
CCc1nc(CN2CCN(C(=O)c3csc(C(C)C)n3)CC2)no1 | 11.3%
CC(C)OCCCNC(=O)CN(c1ccc(F)c(F)c1)S(C)(=O)=O | 9.96%

Compound | cytotoxicity at 10 µM
CCn1cc2c(n1)C(COCC1CC1)CN(C(=O)c1cnoc1C)C2 (configuration not stated) | 17.5%
CC(C)n1cc(N2CC(C(=O)N3CCN(C)CC3)CC2=O)cn1 (configuration not stated) | 1.44%
CC(=O)N1CCC2(CC1)CC(NC(=O)N(C)C)c1cc(C)ccc12 (configuration not stated) | 4.3%
c1ccc(-c2nc(CN3CCc4c(ncn4C4CC4)C3)cs2)cc1 | -8.65%
CNc1ccc(C2CN(c3nc(C)cc(C)n3)CCO2)nc1 (configuration not stated) | 0.575%
COc1ccccc1OCCNC1CCCN(Cc2noc(C)n2)C1 (configuration not stated) | -19.1%
CC(C)c1nccn1C1CCCN(C(=O)c2cccc3[nH]ncc23)C1 (configuration not stated) | -0.35%
CC(C)NC(=O)CNC(=O)N1CCc2c([nH]c3ccc(Cl)cc23)C1 | 7.15%
Cc1cc2nc(CO[C@H]3CN(C4CCC4)C[C@H]3F)[nH]c2cc1C | 1.56%
Cc1csc(CN(CC2CCCO2)C(=O)c2ccc(C)nc2C)n1 (configuration not stated) | -1.19%
CC(=O)N1CCN(C(=O)c2snnc2C)[C@H]2CS(=O)(=O)C[C@H]21 | -0.145%
COc1ccc(Cn2cc(C(C)O)nn2)cc1 (configuration not stated) | 16.9%
c1csc(CN2CCC3(CC2)CCN(CC2CC2)CC3)n1 | 3.17%
CCCC(=O)NC(C)(C)Cc1ccccc1OC | 5.55%
CCOc1ccccc1OC1CCN(C(=O)c2ccc(=O)[nH]n2)CC1 | -8.7%
CCCc1nc(CN2CCN(C(C)c3nc(C4CC4)no3)CC2)no1 (configuration not stated) | -8.14%
CCCNC(=O)CNC(=O)CC1CCCc2cc(OC)ccc21 (configuration not stated) | -4.52%
Cc1cnn(CCNCc2nccn2CC(F)(F)F)c1 | 6.51%
COC(=O)c1oc(CNC(C)(C)CO)cc1C | 10.5%
